Data reported in ChEMBL document CHEMBL4732131, “Design, synthesis and evaluation of novel thienopyrimidine-based agents bearing diaryl urea functionality as potential inhibitors of angiogenesis” (Eur J Med Chem, 2021).
pIC50: −log10 of the molar value. Activity calls are given as the source filed them. The rule behind the calls is not given here.

Key:
HUVEC = test: Antiproliferative activity against HUVEC incubated for 48 hrs by MTT assay; type: functional, cell-based; conditions: Homo sapiens
Procedure, shortened: (§1)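 8000 cells per well in complete medium, settled overnight at 37 °C under 5% CO2. Compounds were added from DMSO over a range of concentrations and incubated 48 h at 37 °C. MTT (5% solution) was added for 4 h and absorbance read at 570 nm. IC50 was taken from survival-versus-concentration curves. Negative control was 0.1% DMSO.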

HepG2 = test: Antiproliferative activity against human HepG2 cells incubated for 48 hrs by MTT assay; type: functional, cell-based; conditions: HepG2, 48 h; procedure, shortened: as §1
PC-3 = test: Antiproliferative activity against human PC-3 cells incubated for 48 hrs by MTT assay; type: functional, cell-based; conditions: PC-3, 48 h; procedure, shortened: as §1
T47D = test: Antiproliferative activity against human T47D cells incubated for 48 hrs by MTT assay; type: functional, cell-based; procedure, shortened: as §1
Chorioallantoic membrane [1] = test: Vascular disruptive effect in chicken fertilized egg chorioallantoic membrane assessed as reduced length of blood vessels by CAM assay; type: functional, tissue-based; conditions: Gallus gallus
Chorioallantoic membrane [2] = test: Vascular disruptive effect in chicken fertilized egg chorioallantoic membrane assessed as decrease in number of capillary blood vessels by CAM assay relative to control; type: functional, tissue-based; parameters: concentration or dose not given beside the values; conditions: Gallus gallus, dose or concentration not given here

Compound	pIC50 (HUVEC)	pIC50 (HepG2)	pIC50 (PC-3)	pIC50 (T47D)	inhibition (Chorioallantoic membrane [1])	inhibition (Chorioallantoic membrane [2])
Cc1ccc(NC(=O)Nc2nnc(Sc3ncnc4scc(-c5ccncc5)c34)s2)cc1Cl	4.63	4.80	5.33	4.46		
O=C(Nc1cccc(Cl)c1)Nc1nnc(Sc2ncnc3scc(-c4ccncc4)c23)s1	4.68	4.64	5.10	4.36		
COc1cccc(NC(=O)Nc2nnc(Sc3ncnc4scc(-c5ccncc5)c34)s2)c1	4.17	4.55	5.17	4.24		
Cc1ccc(NC(=O)Nc2nnc(Sc3ncnc4scc(-c5ccncc5)c34)s2)cc1	4.71	4.28	5.68	4.75		
COc1ccc(NC(=O)Nc2nnc(Sc3ncnc4scc(-c5ccncc5)c34)s2)cc1	4.77	4.84	5.00	< 4.00		
O=C(Nc1cccc(C(F)(F)F)c1)Nc1nnc(Sc2ncnc3scc(-c4ccncc4)c23)s1	4.65	4.82	4.94	4.35		
O=C(Nc1cccc(F)c1)Nc1nnc(Sc2ncnc3scc(-c4ccncc4)c23)s1	4.86	4.19	5.18	4.78	inactive	35%
